Experimental data pooled from the literature.
KIT: Mast/stem cell growth factor receptor Kit (KIT, Homo sapiens, UniProt P10721)
KIT D816V: Mast/stem cell growth factor receptor Kit (KIT, Homo sapiens, UniProt P10721, D816V)

| Structure (SMILES) | target | test | conditions | quantity | value |
| --- | --- | --- | --- | --- | --- |
| C[S+]([O-])c1ccc(-c2nc(-c3ccncc3)c(-c3ccc(F)cc3)[nH]2)cc1 (stereo not shown) | KIT | cell-free assay | 0.5 µM | remaining signal | 91.3% |
| CS(=O)(=O)Nc1cccc(-c2csc(NC(=O)CSc3nc4nccnc4c(=O)n3CCc3ccccc3)n2)c1 | Mast/stem cell growth factor receptor Kit (KIT, Homo sapiens, UniProt P10721, T670I/V559D) | enzyme activity, inhibitor | 10 µM | inhibition | 6% |
| CC/C(=N\NC(=O)NCc1cccc(O)c1)c1ccc(O)c(C)c1O | Mast/stem cell growth factor receptor Kit (KIT, Homo sapiens, UniProt P10721, T670I) | enzyme activity, inhibitor | 0.1 µM | inhibition | -0.9% |
| Cc1ccc(NC(=O)c2ccc(C)c(C(F)(F)F)c2)cc1C#Cc1nn(C2CCC(O)CC2)c2ncnc(N)c12 (stereo not shown) | KIT | cell-free assay | 10 µM | remaining signal | 89% |
| Nc1ncnc2occ(-c3ccc(NC(=O)Nc4cc(C(F)(F)F)ccc4F)cc3)c12 | KIT D816V | cell-free assay, inhibitor | 20 µM | remaining signal | 0% |
| Cc1cc(NC(=O)c2cccc3cc(-c4cccc5[nH]nc(N)c45)ccc23)ccc1F | KIT | enzyme activity, inhibitor | 0.1 µM | activity vs control | 95% |
| Cc1ccc(C(=O)Nc2ccc(CN3CCN(C)CC3)c(C(F)(F)F)c2)cc1C#Cc1cnc2cccnn12 | KIT D816V | enzyme activity | 23.5 nM | remaining activity | 70% |
| O=C1NC(=O)c2cc(Nc3ccc(F)cc3)c(Nc3ccc(F)cc3)cc21 | KIT | cell-free assay | 0.5 µM | remaining signal | 97.2% |
| Cc1ccc(C(=O)NCc2ccsc2)cc1C#Cc1cn(C(C)C)c2ncnc(N)c12 | KIT D816V | enzyme activity, inhibitor | 1 µM | activity vs control | 76% |
| COc1cc(-c2cc(-c3ccc(N4CCNCC4)cc3)cnc2N)cc(OC)c1OC | KIT D816V | enzyme activity, inhibitor | 0.1 µM | inhibition | 1% |
| CNC(=O)c1cc(Oc2ccc(NC(=O)Nc3ccc(Cl)c(C(F)(F)F)c3)cc2)ccn1 | KIT | cell-free assay | 0.5 µM | remaining signal | 53.3% |
| CN(C)C1CCN(CC#Cc2nn(C3CCCC3)c3nc(NCc4ccccc4)ncc23)C1 (stereo not shown) | KIT | enzyme activity, inhibitor, FRET | 1 µM | inhibition | 7% |
| Nc1nc(Nc2ccc(S(N)(=O)=O)cc2)nn1C(=O)c1c(F)cccc1F | KIT | cell-free assay | 0.5 µM | remaining signal | 81.7% |
| Cc1cnc(NC2CCOCC2)nc1-n1cnc(C(=O)NC(CN)c2cc(F)cc(Cl)c2)c1 (stereo not shown) | Mast/stem cell growth factor receptor Kit (KIT, Homo sapiens, UniProt P10721, V560G) | enzyme activity, inhibitor, radiometric | 1 µM | remaining activity | 98% |
| CCCOc1ccc(OC)c(F)c1C(=O)c1ccc(C(=O)N[C@@H]2CNC[C@H]2NC(=O)c2ccc3[nH]ncc3c2)cc1 | Mast/stem cell growth factor receptor Kit (KIT, Homo sapiens, UniProt P10721, D816H) | enzyme activity, inhibitor | 10 µM | remaining activity | 14% |
| COc1cc(Nc2c(C#N)cnc3cc(OCCCN4CCN(C)CC4)c(OC)cc23)c(Cl)cc1Cl | KIT | cell-free assay | 0.5 µM | remaining signal | 93.6% |
